Shown are actives, neighbours in structure and some others; about 4.1% of the full set was active somewhere.
UPR XBP1 act: activators of adaptive XBP1 UPR arm, primary screen, cell-based, CHO-XBP1 luciferase reporter, luminescence, uHTS; AID 463104, 2010; IRE1-XBP1 UPR activation; percent of tunicamycin response, DMSO as zero; activation, % at 20 µM; 330,000 compounds, 0.33% hits;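 active = versus positive control, 20 µM dose yields 30% or more activation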
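Material: CHO-XBP1 cells stably carrying IRE1-XBP1-driven luciferase reporter / Amount: 1000 cells per well / Compound: 20 µM, 1% DMSO / Times: 6 h treatment, 37 °C / Detection: luciferase luminescence / Measure: % activation of reporter signal versus tunicamycin and DMSO controls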
UBC13 inh: UBC13 polyubiquitin chain formation inhibitors, primary screen, biochemical, TR-FRET, uHTS; Ubiquitin-conjugating enzyme E2 N (Homo sapiens), P61088; inhibition, % at 20 µM; 330,000 compounds, 0.47% hits; AID 485273, 2010; in the data active = inhibition above about 45%, passing the limit was not always enough
Target sequence (P61088 whole entry, looked up): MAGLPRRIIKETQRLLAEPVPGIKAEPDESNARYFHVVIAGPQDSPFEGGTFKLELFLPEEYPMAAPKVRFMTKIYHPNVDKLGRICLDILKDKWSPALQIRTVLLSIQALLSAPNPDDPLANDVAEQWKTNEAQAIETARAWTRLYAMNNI
Mdm2-MdmX inh: inhibitors of human Mdm2-MdmX association, primary screen, cell-based, luminescence, split luciferase, SaOS-2, uHTS; 330,000 compounds, 3% hits; inhibition, % at 8 µM; Protein Mdm4 (Homo sapiens) + E3 ubiquitin-protein ligase Mdm2 (Homo sapiens), …; SaOS-2 split-luciferase Mdm2/MdmX complementation;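 active = inhibition of at least 50% at 8 µM in the primary screen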
CHOP UPR activ: activators of apoptotic CHOP UPR arm, primary screen, cell-based, CHO-CHOP luciferase reporter, luminescence, uHTS. activation, % at 10 µM. UPR activation; percent of tunicamycin response over DMSO baseline. 330,000 compounds, 0.34% hits;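 active = at 10 µM dose, activation of 40% or more, normalized to positive control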
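System: CHO-CHOP luciferase reporter cell line; amount: 500 cells/well; buffer or medium: F12 medium containing 10% fetal bovine serum; incubation: 6 h compound exposure at 37 °C after overnight seeding; measured by: luciferase luminescence after 10 min with Steady-Glo reagent; evaluation: % reporter activation, DMSO baseline versus tunicamycin full activation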
Apaf1 inhib: inhibitors of human Apaf-1 apoptosome, primary screen, biochemical, DEVD-Rh110 fluorescence, uHTS. 330,000 compounds, 0.71% hits. reconstituted apoptosome caspase-3 activity. inhibition, % at 20 µM; active = inhibition of at least 40% at 20 µM
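System: Apoptosome proteins | Medium: Hepes pH 7.5 with detergent and BSA | Also added: Cytochrome c trigger plus (Z-DEVD)2-Rh110 caspase-3 substrate | Incubation: 30 min compound preincubation, 50 min activation, room temperature | Detection: Rhodamine 110 fluorescence at Ex 480/Em 540 nm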
CHOP UPR conf: activators of apoptotic CHOP UPR arm, confirmation, cell-based, CHO-CHOP luciferase reporter, single concentration | 1,000 compounds, 64% hits | activation, % at 10 µM | CHO-CHOP cells, CHOP-luciferase reporter luminescence; percent of tunicamycin response, DMSO as zero | shares compounds with CHOP UPR activ; in the data active = activation above about 33%
XBP1 UPR conf: IRE1-XBP1 UPR arm activators, confirmation, cell-based, CHO-XBP1 luciferase reporter, luminescence, single concentration | shares compounds with UPR XBP1 act | activation, % at 20 µM | 1,000 compounds, 63% hits;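 active = reporter signal at least 30% of the positive control's activation in two or more of four replicate wells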
Casp3 UBC13 ctr: CASP3 inhibitor validation, counterassay for project on UBE2N polyubiquitination blockers, biochemical, one dose. shares compounds with UBC13 inh. Recombinant caspase-3, Caspase-Glo 3/7 luminescence, 60 min. inhibition, % at 20 µM. 1,400 compounds, 4% hits. AID 488856, 2010;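 active = mean inhibition across replicates above about 26%, limit read from the data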
Target sequence (P42574 whole entry, looked up): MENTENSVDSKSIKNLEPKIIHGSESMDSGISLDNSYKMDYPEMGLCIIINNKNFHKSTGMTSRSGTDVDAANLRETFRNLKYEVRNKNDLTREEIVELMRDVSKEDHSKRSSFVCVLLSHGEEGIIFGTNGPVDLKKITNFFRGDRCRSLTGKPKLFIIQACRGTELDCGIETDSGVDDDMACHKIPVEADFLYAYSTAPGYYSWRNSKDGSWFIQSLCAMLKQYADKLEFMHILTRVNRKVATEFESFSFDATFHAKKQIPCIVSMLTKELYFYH
UBC13 conf: UBC13 polyubiquitination inhibitors, single-point retest, confirmation, biochemical, TR-FRET, single concentration; shares compounds with UBC13 inh; inhibition, % at 10 µM; 1,400 compounds, 68% hits; in the data active = inhibition above about 45%
Mdm2-MdmX conf: Mdm2-MdmX complex disruptors, retested hits, confirmation, luminescence, single concentration. 10,000 compounds, 55% hits. shares compounds with Mdm2-MdmX inh. inhibition, % at 8 µM. Mdm2-MdmX binding, luminescent assay; in the data active = inhibition above about 40%
Full FLuc ctr: full-length luciferase signal inhibition, confirmation, counter-screen for Mdm2/MdmX interaction inhibitor project, cell-based, single concentration, SaOS-2 | shares compounds with Mdm2-MdmX inh | SaOS-2 full-length luciferase counterscreen, luminescence | inhibition, % at 8 µM | 6,200 compounds, 77% hits;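 active = mean inhibition at 8 µM reaching about 37%, which flags the compound as non-specific, limit read from the data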;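 note: p53-null SaOS-2 cells with luciferase driven by a doxycycline-inducible promoter; compound on cells about two nights before reading with doxycycline added after day one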
Apaf-1 inh conf: Apaf-1 inhibitors, single-dose retest, confirmation, biochemical, fluorescence, DEVD-Rh110, 20 µM | shares compounds with Apaf1 inhib | reconstituted apoptosome, caspase-3 DEVD-Rh110 fluorescence | inhibition, % at 20 µM | 1,800 compounds, 25% hits | AID 504614, 2011;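 active = mean inhibition of at least 40% at 20 µM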
Rh110 quench: Rh110 fluorescence interference by putative Apaf-1 inhibitors, confirmation, artefact control for Apaf-1 inhibitor project, biochemical, 20 µM. shares compounds with Apaf1 inhib. quenched caspase reaction. activation (fluorescence interference), % at 20 µM. 1,800 tested, under 10 active;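 active = signal rise of 40% or more at 20 µM, treated as a fluorescence artifact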
Apaf1 inh interf: fluorescence interference of Apaf-1 inhibitor hits, dose response, artefact control for Apaf-1 inhibitor project. AID 588538, 2011. 460 tested, under 10 active. fluorescence interference counterscreen, Apaf-1 assay format. shares compounds with Apaf1 inhib. IC50, µM; call rule not given here
Large screens that a line does not name were inactive (follow-up assays come after a bar, where shown).

CCCCn1c(=O)c(C(=O)NCc2ccccc2)c(O)c2ccccc21	none
O=C1NC(=O)C(=Cc2ccc(-c3ccc(Cl)cc3)o2)C(=O)N1	Mdm2-MdmX inh 53, CHOP UPR activ 71 | CHOP UPR conf 75 | Mdm2-MdmX conf inactive
Cn1c(=O)n(CC(=O)N2CCC3(CC2)OCCO3)c(=O)c2ccccc21	none
Cc1cccc(N2C(=O)NC(=O)/C(=C\c3cccn3-c3ccc(Cl)cc3)C2=O)c1	Mdm2-MdmX inh 73, CHOP UPR activ 419 | CHOP UPR conf inactive | Mdm2-MdmX conf inactive | Full FLuc ctr 69
Cc1ccc(C[n+]2c(-c3ccc(C)cc3)cc(-c3ccc(C)cc3)cc2-c2ccc(C)cc2)cc1	UPR XBP1 act 42, Mdm2-MdmX inh 100, CHOP UPR activ 77, Apaf1 inhib 79 | CHOP UPR conf 238 | XBP1 UPR conf inactive | Mdm2-MdmX conf 98 | Full FLuc ctr inactive | Apaf-1 inh conf inactive | Rh110 quench inactive
CSCCC(N=Cc1c(O)n(-c2ccc(Cl)cc2)c(=O)[nH]c1=O)C(=O)OC(C)(C)C (configuration not stated)	none
O=C1NC(=O)N(Cc2ccccc2)C(=O)/C1=C\C=C\c1ccco1	Mdm2-MdmX inh 66, CHOP UPR activ 161 | CHOP UPR conf 186 | Mdm2-MdmX conf inactive
CCc1ccc(N2C(=O)NC(=O)/C(=C\c3cccn3CCOc3ccc(C(C)C)cc3)C2=O)cc1	UPR XBP1 act 51 | XBP1 UPR conf 41
O=C(Nc1ccc(Cl)c(Cl)c1)c1ccco1	none
Cc1ccc(OCCn2cccc2/C=C2/C(=O)NC(=O)N(Cc3ccco3)C2=O)cc1	none
COC(=O)C1=C(c2ccc(OC)c(OC)c2)C[C@@H]2CC[C@H]1N2C(=O)NCc1cccc2ccccc12	none
O=C1NC(=O)N(Cc2ccc(F)cc2)C(=O)/C1=C/c1cccs1	UPR XBP1 act 39 | XBP1 UPR conf 40
O=C1NC(=O)C(=Cc2cn(CCOc3ccc4c(c3)OCO4)c3ccccc23)C(=O)N1	UPR XBP1 act 31, Mdm2-MdmX inh 59 | XBP1 UPR conf 79 | Mdm2-MdmX conf inactive
O=C(NC(=O)c1c(F)cccc1F)Nc1cc(Cl)c(F)c(Cl)c1F	none
CN1C(=O)C2C[C@@]3(Br)c4ccccc4N(OOSc4ccccc4)[C@H]3N2C(=O)[C@@H]1Cc1ccccc1 (some centres not stated)	none
CCCNC(=O)N1[C@H]2CC[C@@H]1C(C(=O)OC)=C(c1ccc(OC)c(OC)c1)C2	none
NS(=O)(=O)c1ccc(N=Cc2c(O)n(C3CCCCC3)c(=O)n(C3CCCCC3)c2=O)cc1	UPR XBP1 act 46 | XBP1 UPR conf 40
O=c1[nH]c(O)c(/C=C2/C=CC(c3cc(Cl)ccc3Cl)=N2)c(=O)[nH]1	UPR XBP1 act 68 | XBP1 UPR conf 111
CCCC[C@@H](C)C[C@@H](C)C(=O)N(C)[C@@H](CC(C)C)C(=O)N[C@H](C(=O)N(C)[C@H](C(=O)N1C[C@@H](O)C[C@H]1C(=O)N1C(=O)C=C[C@@H]1C)C(C)C)C(C)OC(C)=O (some centres not stated)	UPR XBP1 act 51, Mdm2-MdmX inh 95, CHOP UPR activ 73 | CHOP UPR conf 46 | XBP1 UPR conf 74 | Mdm2-MdmX conf 97 | Full FLuc ctr 55
CCCNC(=O)N1[C@H]2CC[C@@H]1C(C(=O)OC)=C(c1cccc(OC)c1OC)C2	none
CCCCCCn1c(O)c(C=NC2CCCCC2N)c(=O)[nH]c1=O (configuration not stated)	UPR XBP1 act 30 | XBP1 UPR conf inactive
O=[N+]([O-])c1ccc(O)c([N+](=O)[O-])c1	none
CN1/C(=C\C=Nc2ccccc2)C(C)(C)c2ccccc21	none
COC(=O)C1=C(c2ccc(S(C)(=O)=O)cc2)C[C@@H]2CC[C@H]1N2C(=O)NCc1ccc(C(F)(F)F)cc1	none
NC(N)=N/N=C/c1ccc(N(c2ccccc2)c2ccccc2)cc1	UPR XBP1 act 62, UBC13 inh 107, Mdm2-MdmX inh 97, CHOP UPR activ 74, Apaf1 inhib 61 | CHOP UPR conf inactive | XBP1 UPR conf inactive | Casp3 UBC13 ctr inactive | UBC13 conf 119 | Mdm2-MdmX conf 100 | Full FLuc ctr inactive | Apaf-1 inh conf 43 | Rh110 quench inactive | Apaf1 inh interf inactive
CN(C)c1ccc(/C=C/[N+](=O)[O-])cc1	UPR XBP1 act 59 | XBP1 UPR conf 33
